One data set deals with T1, DEGS1 (Homo sapiens, UniProt O15121).
T1 sequence (O15121 1-323): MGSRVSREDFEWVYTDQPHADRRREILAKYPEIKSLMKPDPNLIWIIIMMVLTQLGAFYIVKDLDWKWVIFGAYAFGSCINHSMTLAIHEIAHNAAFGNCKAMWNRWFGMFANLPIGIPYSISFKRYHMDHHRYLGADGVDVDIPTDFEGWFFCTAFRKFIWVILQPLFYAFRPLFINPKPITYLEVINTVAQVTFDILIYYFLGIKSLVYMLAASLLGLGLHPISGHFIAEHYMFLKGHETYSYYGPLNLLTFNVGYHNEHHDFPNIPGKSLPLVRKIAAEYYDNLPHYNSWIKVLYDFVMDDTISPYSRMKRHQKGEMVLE
The experiment in a line: In vitro DEGS assay with HCT-116 cell homogenates. It is filed as biochemical. The method in brief: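 HCT-116 cells were treated for 1 or 2 h with test compound, reference inhibitor or DMSO. Cells were homogenized in 5 mM Hepes (pH 7.4) with 50 mM sucrose and kept 10 min on ice, and unbroken cells were removed at 250 × g for 5 min at 4 °C. Homogenate was incubated with 2 mM NADH and 10 μM C8:0-dihydroceramide substrate for 1 h at 37 °C. Lipids were extracted and C8:0-Cer and C8:0-SM quantified by LC-MS/MS; n = 3 independent experiments.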

The target in another data set is T2, human recombinant COX-2 (Homo sapiens, UniProt P35354).
T2 sequence (P35354 18-604): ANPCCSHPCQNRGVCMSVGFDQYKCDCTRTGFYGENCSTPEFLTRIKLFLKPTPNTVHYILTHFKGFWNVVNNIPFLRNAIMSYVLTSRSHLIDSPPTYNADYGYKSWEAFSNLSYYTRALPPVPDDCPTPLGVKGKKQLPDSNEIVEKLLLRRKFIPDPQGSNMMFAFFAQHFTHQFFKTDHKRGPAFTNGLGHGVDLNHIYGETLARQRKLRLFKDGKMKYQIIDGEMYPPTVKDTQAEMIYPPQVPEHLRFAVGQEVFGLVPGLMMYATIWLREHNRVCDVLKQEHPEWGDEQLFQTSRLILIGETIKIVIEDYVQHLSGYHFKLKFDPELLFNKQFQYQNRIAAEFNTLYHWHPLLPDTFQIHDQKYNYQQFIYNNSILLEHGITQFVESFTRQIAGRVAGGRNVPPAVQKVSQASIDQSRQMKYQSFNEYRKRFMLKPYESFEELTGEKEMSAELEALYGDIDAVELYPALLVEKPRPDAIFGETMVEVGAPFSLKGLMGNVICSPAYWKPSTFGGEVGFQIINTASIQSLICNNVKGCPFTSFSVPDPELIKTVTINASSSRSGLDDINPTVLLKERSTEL
As to the kind of experiment: COX-2 enzyme activity assay. It is filed as biochemical. The essentials: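 Test compound was preincubated with enzyme in 0.1 M Tris (pH 8.0) containing 5 mM EDTA, 2 mM phenol and 1 µM hematin. Arachidonic acid (5 µM final) was added for 2 min, and 0.1 M HCl stopped the reaction. Stannous chloride in 0.1 M HCl reduced PGG2/PGH2 to PGF2α, quantified by ELISA. IC50 values are mean ± SEM of four or more independent experiments.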

For another data set, the target named is T3, human recombinant 5-LOX (Homo sapiens, UniProt P09917).
T3 sequence (P09917 1-674): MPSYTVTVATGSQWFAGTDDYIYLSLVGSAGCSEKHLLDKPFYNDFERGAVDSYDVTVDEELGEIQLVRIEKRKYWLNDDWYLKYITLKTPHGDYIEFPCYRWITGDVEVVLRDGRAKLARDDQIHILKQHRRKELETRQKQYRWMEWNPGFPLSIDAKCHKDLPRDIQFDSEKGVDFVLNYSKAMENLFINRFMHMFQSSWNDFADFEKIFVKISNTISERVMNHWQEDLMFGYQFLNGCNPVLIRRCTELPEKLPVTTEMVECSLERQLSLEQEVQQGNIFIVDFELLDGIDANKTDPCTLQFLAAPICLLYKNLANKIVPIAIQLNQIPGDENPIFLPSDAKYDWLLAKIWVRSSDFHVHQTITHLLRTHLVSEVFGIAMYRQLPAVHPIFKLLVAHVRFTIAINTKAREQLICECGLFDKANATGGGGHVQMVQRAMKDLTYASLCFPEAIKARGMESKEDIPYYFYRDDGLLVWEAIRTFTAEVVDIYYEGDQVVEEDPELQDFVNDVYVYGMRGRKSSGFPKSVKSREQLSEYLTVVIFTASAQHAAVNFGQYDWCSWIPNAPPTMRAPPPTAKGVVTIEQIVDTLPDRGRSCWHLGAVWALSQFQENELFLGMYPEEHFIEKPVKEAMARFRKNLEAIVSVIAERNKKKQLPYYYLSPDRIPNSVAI
As to the kind of experiment: 5-LOX activity, ferrous oxidation-xylenol orange. It is filed as biochemical.

The test system of data set [1] is DEGS-1 protein expression in HCT-116 cells. As to the kind of experiment: Western blotting of DEGS-1 protein expression. It is filed as cell-based, human. The settings on record: 10 or 20 μM for 8 or 16 h. The essentials: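 HCT-116 cells were lysed in Tris-EDTA buffer with 1% SDS, 2 mM Na3VO4 and protease inhibitors. Protein was measured by BCA, and equal amounts were resolved by SDS-PAGE and immunoblotted with anti-DEGS-1 antibody.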
(Immunoblotting shows a protein as a band on a membrane.)

In data set [2] the test system is HCT-116 cells. As to the kind of experiment: MTT cell viability assay, HCT-116. It is filed as cell-based, human. The settings on record: time- and dose-dependent. The method in brief: (§1)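 Cells were grown with 10% FBS at 37 °C and 5% CO2: HCT-116 in McCoy's 5A, HT-29 in DMEM. Cells were exposed to test compound at indicated concentrations and times, and viability was read by MTT (mitochondrial dehydrogenase activity) relative to DMSO controls. […] Values are mean SD of at least three independent experiments.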
A general note: Tetrazolium assays rely on reduction of a dye to a coloured formazan, in cell work by metabolically active cells.

Another data set relates to HT-29 cells. The experiment in a line: MTT cell viability assay, HT-29. Format: cell-based, human. The conditions noted are these: time- and dose-dependent. The essentials:
as §1

The test system of data set [3] is HCT-116 cells. The experiment in a line: Annexin V / propidium iodide apoptosis, flow cytometry. Format: cell-based, human. The settings on record: 20 μM for 24 h, compared with DMSO-treated controls. The method in brief: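 HCT-116 cells were grown in McCoy's 5A with 10% FBS at 37 °C and 5% CO2. After treatment, floating and attached cells were pooled and stained with an annexin V–fluorescein/propidium iodide kit. Flow cytometry read apoptosis from annexin V (Ex 488, Em 518 nm) and necrosis from PI (Ex 488-540, Em 617 nm). Data are representative of three or more independent experiments.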
A general note: Flow cytometry measures light scatter and fluorescence of single cells or particles in a stream.

In data set [4] the test system is HCT-116 cells. As to the kind of experiment: Sphingolipid levels by LC-MS/MS. It is filed as cell-based, human. The essentials: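 Treated HCT-116 pellets were extracted in methanol/chloroform/water with internal standards (C12:0- and C25:0-ceramide, C17-sphingosine, C17-sphinganine, C12:0-SM), tip-sonicated 20 s, and incubated overnight at 48 °C. An aliquot was taken for total choline phospholipids (enzymatic colorimetric assay). The remainder was hydrolysed with methanolic KOH (37 °C, 2 h) and dried under N2. Positive-mode MRM LC-MS/MS was run, ceramides/sphingoid bases on C18 and SMs on C8; vs DMSO controls, n ≥ 3.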

Data set [5] relates to HCT-116 cells. As to the kind of experiment: Western blotting of LC3-II, caspase-9 and PARP. It is filed as cell-based, human. The conditions noted are these: 20 μM for 24 h. The essentials:
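HCT-116 lysates were prepared in Tris-EDTA with 1% SDS, 2 mM Na3VO4 and protease inhibitors, and protein was quantified by BCA. Equal protein was resolved by SDS-PAGE and probed for LC3, caspase-9, PARP-1 and actin. Caspase-9 activation and PARP cleavage served as apoptosis read-outs and LC3-II as the autophagy read-out. Blots are representative of three or more independent experiments.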

The target in another data set is T4, DEGS (Rattus norvegicus, UniProt Q5XIF5).
T4 sequence (Q5XIF5 1-323): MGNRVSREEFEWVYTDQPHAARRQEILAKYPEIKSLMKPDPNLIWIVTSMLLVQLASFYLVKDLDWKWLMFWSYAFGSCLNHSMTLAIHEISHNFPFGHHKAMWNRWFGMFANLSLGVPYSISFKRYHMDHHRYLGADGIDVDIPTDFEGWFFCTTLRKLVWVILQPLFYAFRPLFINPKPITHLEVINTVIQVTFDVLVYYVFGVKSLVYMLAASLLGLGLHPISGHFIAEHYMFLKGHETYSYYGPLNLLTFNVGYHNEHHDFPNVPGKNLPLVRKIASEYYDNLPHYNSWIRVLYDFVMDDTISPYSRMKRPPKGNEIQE
As to the kind of experiment: DEGS assay with rat liver microsomal fraction. It is filed as biochemical. The conditions noted are these: rat liver microsomal fraction as source of DEGS; data not shown.

Data set [6] has as its system colon tumorigenesis induced by AOM and DSS. The experiment in a line: AOM/DSS-induced colon tumorigenesis in mice. Format: in vivo, male Balb/c mice. The settings on record: 0.022% in diet.

Some results are limits rather than exact numbers.

A word on the IC50: it is the point on the concentration scale where inhibition reaches its midpoint.

As to `CCCCCCCCCCCCCC1=C([C@@H](O)[C@H](CO)NC(=O)CCCCCCC)C1` [C8-CPPC, C8-cyclopropenylceramide, reference compound], on DEGS1 (1 μM, 1 or 2 h treatment of HCT-116 cells), the “inhibition of DEGS1 enzyme activity” value is ~ 95%.

In the case of `Cc1c(O)cc2c(c1C)O[C@](C)(CCC[C@H](C)CCC[C@H](C)CCCC(C)C)CC2` [γT, γ-tocopherol], at human recombinant COX-2, the IC50 was over 50 µM and the “inhibition of COX-2 at 50 μM” value is given as “neither γT nor δT at 50 μM inhibited COX-2”. At human recombinant 5-LOX, the IC50 is over 50 µM and the “inhibition of 5-LOX at 50 μM” value is “neither γT nor δT at 50 μM inhibited COX-2 or 5-LOX”.

With `Cc1cc(O)cc2c1O[C@](C)(CCC[C@H](C)CCC[C@H](C)CCCC(C)C)CC2` [δT, δ-tocopherol], the “inhibition of COX-2 at 50 μM” value at human recombinant COX-2 is listed as “neither γT nor δT at 50 μM inhibited COX-2”. In addition, on human recombinant 5-LOX, the “inhibition of 5-LOX at 50 μM” value is given as “neither γT nor δT at 50 μM inhibited COX-2 or 5-LOX”.

As to `Cc1cc(O)cc2c1O[C@](C)(CCC[C@H](C)CCC[C@H](C)CCCC(C)C(=O)O)CC2` (some centres unmarked) [δT-13’-COOH], the “effect on DEGS-1 protein expression” value in [1] was “no effect”. Moreover, the cell viability result in the data set on HCT-116 cells [2] and with HT-29 cells was “decreased the viability” throughout. Besides, the “inhibition of DEGS1 enzyme activity” value on DEGS1 (20 μM, 1 h pre-incubation of HCT-116 cells) was ~ 38%; against DEGS1 (20 μM, 2 h pre-incubation of HCT-116 cells), ~ 47%. Further, in the data set with HCT-116 cells [3], the “apoptosis (annexin V staining)” value is “induced early and late-stage apoptosis”. Besides, in the data set with HCT-116 cells [4] (20 μM, 2 h incubation, compared with solvent controls), the “C16:0-Cer” value is “significant decrease”. Besides, the “sphingomyelin species and total SMs” value in the data set on HCT-116 cells [4] (10 or 20 μM, 1-16 h) is on record as “persistent decrease”. For the same molecule, the “total dihydroceramides, individual dhCers and dihydrosphingosine” value in the data set on HCT-116 cells [4] (10 or 20 μM, after 1-2 h treatment, compared with controls) is on record as “dose-dependently increased”. The “LC3-II, a marker of autophagy” value in the data set with HCT-116 cells [5] is recorded as “increase of LC3-II”. Also, the “inhibition of DEGS enzyme activity” value on DEGS is reported as “failed to inhibit the enzyme activity”.

Regarding `C/C(=C\CC/C(C)=C/CC[C@]1(C)CCc2cc(O)cc(C)c2O1)CC/C=C(\C)C(=O)O` [δTE-13’-COOH], the cell viability entry in the data set with HCT-116 cells [2] is “decreased the viability”. For the same molecule, the cell viability result in the data set on HT-29 cells is on record as “decreased the viability”. For the same molecule, in [6] (compared with the control diet), the “effect on body weight” value is reported as “no effect” and the “effect on food intake” value is “no effect”. For the same molecule, the “decrease in number of large tumors (> 2 mm^2)” value in data set [6] (compared with controls, p < 0.05) worked out at 58%. For the same molecule, in [6] (mean ± SEM, n = 15-17, p < 0.01 vs control diet (4.7 ± 0.3)), the “colon tumors per mouse” value is listed as 3.1 ± 0.3 tumors per mouse. The “apoptosis (annexin V staining)” value in the data set on HCT-116 cells [3] is “induced early and late-stage apoptosis”. Moreover, the “LC3-II, a marker of autophagy” value in the data set on HCT-116 cells [5] is given as “increase of LC3-II”.
